Screening results as filed in PubChem BioAssay.
Only some compounds are listed: those with a hit (about 3.7% of all), similar ones and a draw of the others.
hERG rescue = shields human hERG channel from block by proarrhythmic agents; CHO-hERG, FluxOR thallium flux, dofetilide IC70 present; 310,000 compounds, 0.51% hits; activation (rescue from dofetilide block), less the hit threshold, % at 10 µM; AID 1511; Q12809;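 active means activation above the mean of controls blocked by dofetilide plus 5 SD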;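 further: thallium influx through hERG after potassium depolarization seen as dye fluorescence rise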
KCNQ1 block = blocks the human KCNQ1 potassium channel | CHO-K1 KCNQ1, FluxOR thallium flux fluorescence; stronger effect = higher value | P51787 | B-score at 10 µM | 310,000 compounds, 1.3% hits;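 active means compounds whose thallium flux B-score, printed positive for inhibition, exceeds three library SD while starting fluorescence stays within three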;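 further: channel opened by potassium depolarization with thallium stimulus after 20 min compound exposure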
Kir21 inh = blocks the mouse Kir2.1 inward-rectifier potassium channel; P35561; HEK293-Kir2.1, FluxOR thallium flux fluorescence; stronger effect = lower value; B-score at 10 µM; 310,000 compounds, 0.85% hits; AID 1672;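 active means fluorescence ratio B-score at or below minus 3 SD of library scores, with starting-brightness B-score within 2 SD, cut at about -4.2 in these data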;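 further: channel flux triggered by added potassium and thallium sulfate stimulus; B-score of peak minus minimum fluorescence over baseline after thallium stimulus; more negative B-score means stronger Kir2.1 block with less thallium influx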
KCNK3 block = human KCNK3 channel inhibition, primary screen; O14649; CHO-KCNK3 thallium flux, FluxOR fluorescence; stronger effect = lower value; B-score at 10 µM; 340,000 compounds, 0.84% hits; AID 602410;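 active means B-score under library mean minus 4 SD, starting fluorescence ratio at most library mean plus 5 SD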;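 further: more negative B-score means stronger inhibition of thallium flux through KCNK3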
Target sequence (O14649 whole entry, looked up): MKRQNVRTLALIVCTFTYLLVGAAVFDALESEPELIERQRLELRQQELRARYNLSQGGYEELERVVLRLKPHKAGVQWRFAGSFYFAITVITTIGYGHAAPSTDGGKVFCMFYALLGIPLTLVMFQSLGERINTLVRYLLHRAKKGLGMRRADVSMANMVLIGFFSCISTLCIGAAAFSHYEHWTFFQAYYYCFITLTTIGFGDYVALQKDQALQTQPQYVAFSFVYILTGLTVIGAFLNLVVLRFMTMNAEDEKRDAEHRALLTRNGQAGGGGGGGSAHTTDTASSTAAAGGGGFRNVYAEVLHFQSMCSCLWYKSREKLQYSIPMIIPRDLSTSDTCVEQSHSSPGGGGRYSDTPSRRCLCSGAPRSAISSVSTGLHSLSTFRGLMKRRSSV
KCNK9 inh = inhibitors of human KCNK9 two-pore domain potassium channel | B-score at 10 µM | HEK293 KCNK9, FluxOR thallium flux fluorescence; stronger effect = lower value | Q9NPC2 | AID 488922 | 310,000 compounds, 1.2% hits;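 active means ratio B-score over 3 SD below the library mean, with starting fluorescence within 5 SD of its mean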;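 further: negative B-score means less thallium flux so channel inhibition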
KCNQ1 pot = potentiators or activators of human KCNQ1 potassium channel | 310,000 compounds, 0.35% hits | CHO-K1 KCNQ1, thallium flux FluxOR fluorescence; stronger effect = higher value | P51787 | B-score at 10 µM | AID 2648;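 active means fluorescence ratio B-score, a plate-corrected score, at least three library SD, with initial intensity B-score within 5 SD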
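Assay system: stable KCNQ1 CHO-K1 line; medium: assay buffer, equal DMSO in all wells; timing: 90 min dye loading and 20 min compound exposure, both at room temperature; technique: kinetic FluxOR thallium fluorescence, 10-s 1-Hz baseline, 110-s post-stimulus read; read-out basis: B score of baseline-normalized fluorescence ratio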
KCNK9 inh conf = human KCNK9 inhibitor confirmation | inhibition, % at 10 µM | shares compounds with KCNK9 inh | 4,900 compounds, 43% hits | HEK293 KCNK9 cells, FluxOR thallium flux fluorescence;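 active means thallium signal inhibited by more than 5 SD of the compound-free buffer control wells, on both duplicate plates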
Kir2-1 spec = tests whether KCNK9 modulators also affect mouse Kir2.1 | 4,900 compounds, 4% hits | Kir2.1 cells, FluxOR thallium flux fluorescence | shares compounds with KCNK9 inh | AID 492993 | inhibition, % at 10 µM;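 active means thallium signal drop more than 5 SD beyond the mean of the no-compound control wells, seen in both duplicate plates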;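 further: signal is fluorescence rise after thallium addition divided by baseline fluorescence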
KCNK9 uninduced = second check of KCNK9 modulator effects in non-induced HEK293 cells; 4,900 compounds, 40% hits; FluxOR thallium flux; inhibition, % at 10 µM; shares compounds with KCNK9 inh;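 active means thallium signal drop beyond 5 SD of the untreated control mean, on both duplicate plates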
KCNK3 confirm = confirmation of human KCNK3 two-pore domain potassium channel inhibitors; shares compounds with KCNK3 block; CHO-KCNK3 thallium flux, FluxOR fluorescence; 0% buffer, 100% carvedilol maximal block; ratio percent of control, % at 10 µM; 2,400 compounds, 99% hits;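 active means ratio percent of control, averaged over triplicates, above buffer control mean plus 5 SD, cut at about 64% in these data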;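 further: ratio is the fluorescence rise from min to max over baseline after thallium stimulus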
KCNK3 noninduced = activity in cells without induced KCNK3 expression; thallium flux ratio (lower = more inhibition) at 10 µM; non-induced KCNK3 parental cells, FluxOR thallium flux; stronger effect = lower value; shares compounds with KCNK3 block; 2,400 compounds, 40% hits;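 active means thallium flux ratio, averaged over three wells, more than 5 SD below the buffer control mean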;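 further: host cells are CHO cells without KCNK3 induction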
Large screens that a line does not name were inactive (follow-up assays come after a bar, where shown).

O=C(NCCCN1CCCC1=O)C(=O)NCC1OCCCN1S(=O)(=O)c1cc(F)ccc1F (configuration not stated)	none
CC(Sc1nnc(N)s1)C(=O)Nc1ccc2c(c1)OCCO2 (configuration not stated)	none
CCOC(=O)c1cc(-c2ccc(Cl)cc2)nc2c1c(C)nn2CCC#N	KCNK3 block -9.3, KCNK9 inh -13 | KCNK9 inh conf 52% | Kir2-1 spec inactive | KCNK9 uninduced 32% | KCNK3 confirm 125 | KCNK3 noninduced 0.13
O=C(CNC(=O)c1ccccc1)OCCOc1cccc(Cl)c1	none
CC(C)CN(CC(C)C)C1=N/C(=C\c2ccco2)C(=O)N1c1ccccc1	KCNK3 block -9.2, KCNK9 inh -9.8 | KCNK9 inh conf 56% | Kir2-1 spec inactive | KCNK9 uninduced 46% | KCNK3 confirm 125 | KCNK3 noninduced inactive
CCOC(=O)COc1c(OC)cc(Cl)cc1C1Nc2ccccc2C(=O)N1c1ccccc1 (configuration not stated)	KCNK3 block -11, KCNK9 inh -11 | KCNK9 inh conf 56% | Kir2-1 spec inactive | KCNK9 uninduced 36% | KCNK3 confirm 107 | KCNK3 noninduced 0.14
COc1ccc(OC)c(C(=O)CSc2nccc(-c3ccc(Br)cc3)n2)c1	KCNK9 inh -9.4 | KCNK9 inh conf inactive | Kir2-1 spec inactive | KCNK9 uninduced 28%
O=C(CSc1ncnc2c1oc1ccccc12)c1cccs1	none
CN1C(=O)C2(Nc3ccccc3-c3nc4ccccc4n32)c2ccccc21 (configuration not stated)	none
Clc1ccc(CN(CC2CCCO2)C(c2cccs2)c2nnnn2C2CCCC2)cc1 (configuration not stated)	KCNQ1 block 6, KCNK3 block -8.9, KCNK9 inh -17.4 | KCNK9 inh conf 60.0% | Kir2-1 spec inactive | KCNK9 uninduced 48.5% | KCNK3 confirm 110.3 | KCNK3 noninduced 0.153
CCOC(=O)N1CCN(S(=O)(=O)N2CCCC(C(=O)NCc3ccc(OC)cc3)C2)CC1 (configuration not stated)	none
C=CSc1sc(Cl)c(N2CCOCC2)c1[N+](=O)[O-]	none
Cc1ccc(NC(=O)Cn2cc(S(=O)(=O)c3ccc(C)cc3)c(=O)c3cc(F)ccc32)cc1	none
COc1ccccc1NC(=O)c1ccc(COc2ccccc2Br)o1	KCNK3 block -10, KCNK9 inh -13 | KCNK9 inh conf 56% | Kir2-1 spec inactive | KCNK9 uninduced 42% | KCNK3 confirm 130 | KCNK3 noninduced 0.15
COc1ccc(CCNS(=O)(=O)c2ccc(Br)s2)cc1	KCNK3 block -9.4, KCNK9 inh -9.2 | KCNK9 inh conf 76% | Kir2-1 spec inactive | KCNK9 uninduced 34% | KCNK3 confirm 116 | KCNK3 noninduced inactive
Cc1cc(NC(=O)CSc2cc(Cl)ccc2Cl)n(-c2ccccc2)n1	KCNK3 block -9.6, KCNK9 inh -10 | KCNK9 inh conf 48% | Kir2-1 spec inactive | KCNK9 uninduced inactive | KCNK3 confirm 127 | KCNK3 noninduced 0.14
Cc1onc(-c2ccc(Cl)cc2)c1-c1ccnc(SCC(=O)Nc2cc(Cl)cc(Cl)c2)n1	KCNQ1 block 9, KCNK3 block -13, KCNK9 inh -16 | KCNK9 inh conf inactive | Kir2-1 spec inactive | KCNK9 uninduced 44% | KCNK3 confirm 101 | KCNK3 noninduced 0.15
